# Measurements as given in ChEMBL document CHEMBL1148650, “Synthesis and pharmacological evaluation of novel nitrobenzenic thromboxane modulators as antiplatelet agents acting on both the alpha and beta isoforms of the human thromboxane receptor” (J Med Chem, 2006).
# Columns and labels:
# [1] = molecular target: T1, Thromboxane A2 receptor (Homo sapiens) (UniProt P21731); experiment: Selectivity index, IC50 for TPalpha/IC50 for TPbeta in HEK293 cells; format: functional, cell-based
# T1 sequence (whole entry): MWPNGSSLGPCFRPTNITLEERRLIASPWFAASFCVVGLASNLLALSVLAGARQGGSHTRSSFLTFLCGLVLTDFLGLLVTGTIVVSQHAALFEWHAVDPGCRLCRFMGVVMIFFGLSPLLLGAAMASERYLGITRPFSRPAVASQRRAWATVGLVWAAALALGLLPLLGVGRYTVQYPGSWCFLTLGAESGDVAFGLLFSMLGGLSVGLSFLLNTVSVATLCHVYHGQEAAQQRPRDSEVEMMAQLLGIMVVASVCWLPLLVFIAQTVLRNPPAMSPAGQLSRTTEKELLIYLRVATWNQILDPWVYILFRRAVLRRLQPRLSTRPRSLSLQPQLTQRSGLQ
# Method in brief: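 Ratio of IC50 TPα to IC50 TPβ, both from the calcium assay in stably transfected HEK293 cells. Fluo-4-loaded cells were preincubated 10 min with compound (10^-5 to 10^-8 M), then stimulated with 1 µM U46619. IC50 is the concentration inhibiting 50% of the [Ca2+]i rise.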
# Thromboxane A2 receptor [2] = molecular target: T2, Thromboxane A2 receptor (Homo sapiens, UniProt P21731); experiment: Activity at TPalpha (short isoform) receptor expressed in HEK293 cells assessed as ability to antagonize U46619-mediated calcium ion mobilization; format: functional, cell-based
# T2 sequence (P21731 whole entry): T1 sequence (whole entry)
# Method in brief: (§1)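 HEK293 cells stably overexpressing human TPα or TPβ. Cells were loaded 1 h with Fluo-4/AM (5 µg/mL) and washed in Krebs-HEPES pH 7.4 (150 000 cells/well). Compound (10^-5 to 10^-8 M final) was added 10 min before 1 µM U46619. Fluo-4 signal was calibrated by Triton X-100 and then EGTA (Kd 385 nM) for [Ca2+]i. IC50 is the concentration halving the [Ca2+]i rise.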
# Thromboxane A2 receptor [3] = molecular target: T2, Thromboxane A2 receptor; experiment: Displacement of [3H]SQ-29548 from TPbeta receptor (long isoform) expressed in COS7 cells
# Thromboxane A2 receptor [4] = molecular target: T2, Thromboxane A2 receptor; experiment: Activity at TPbeta (long isoform) receptor expressed in HEK293 cells assessed as ability to antagonize U46619-mediated calcium ion mobilization; format: functional, cell-based; method in brief: as §1
# [5] = molecular target: T1, Thromboxane A2 receptor (Homo sapiens); experiment: Displacement of [3H]SQ-29548 from TPbeta receptor (long isoform) expressed in COS7 cells at 1 nM; conditions: COS-7
# Thromboxane A2 receptor [6] = molecular target: T2, Thromboxane A2 receptor; experiment: Displacement of [3H]SQ29,548 from TPalpha receptor (short isoform) expressed in COS7 cells
# [7] = molecular target: T1, Thromboxane A2 receptor (Homo sapiens); experiment: Displacement of [3H]SQ29,548 from TPalpha receptor (short isoform) expressed in COS7 cells at 1 nM; conditions: COS-7
# [8] = molecular target: T1, Thromboxane A2 receptor (Homo sapiens); experiment: Selectivity index, IC50 for TPalpha/IC50 for TPbeta in COS7 cells; format: cell-based; conditions: COS-7
# Method in brief: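 Binding used 5 × 10^5 cells in 25 mM HEPES/125 mM NaCl/10 µM indomethacin, pH 7.4, with 10 nM [3H]SQ29,548 and compound at 10^-6 to 10^-11 M, in triplicate, for 30 min at 37 °C. Nonspecific binding: 10 µM unlabeled SQ29,548. Bound ligand was counted after filtration. Index = IC50 TPα/IC50 TPβ.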
# [9] = molecular target: T1, Thromboxane A2 receptor (Homo sapiens); experiment: Displacement of [3H]SQ-29548 from TPbeta receptor (long isoform) expressed in COS7 cells at 1 uM; format: cell-based; conditions: COS-7
# [10] = molecular target: T1, Thromboxane A2 receptor (Homo sapiens); experiment: Displacement of [3H]SQ29,548 from TPalpha receptor (short isoform) expressed in COS7 cells at 1 uM; format: cell-based; conditions: COS-7
SMILES,Ratio IC50 [1],IC50 (Thromboxane A2 receptor [2]),IC50 (Thromboxane A2 receptor [3]),IC50 (Thromboxane A2 receptor [4]),Activity [5],IC50 (Thromboxane A2 receptor [6]),Activity [7],Ratio IC50 [8],Activity [9],Activity [10]
CCCCCNC(=O)NS(=O)(=O)c1cc([N+](=O)[O-])ccc1Nc1ccccc1C,–,–,–,–,45.3%,–,45.3%,–,–,–
CCCCNC(=O)NS(=O)(=O)c1cc([N+](=O)[O-])ccc1Oc1ccc(C)cc1,10.6,558 nM,0.7 nM,52.9 nM,56%,0.74 nM,55.7%,1.05,–,–
CCCCCNC(=O)NS(=O)(=O)c1cc([N+](=O)[O-])ccc1Nc1c(C)cc(C)cc1C,–,–,–,–,27.5%,–,27.9%,–,–,–
CCCCCNC(=O)NS(=O)(=O)c1cc([N+](=O)[O-])ccc1Sc1ccc(Cl)cc1,–,–,–,–,21.3%,–,24.7%,–,–,–
Cc1cc(Nc2ccc([N+](=O)[O-])cc2S(=O)(=O)NC(=O)NC(C)(C)C)ccc1Br,–,–,–,–,25%,–,28.5%,–,–,–
CCCCCNC(=O)NS(=O)(=O)c1cc([N+](=O)[O-])ccc1Nc1ccc(Br)c(C)c1,2.92,126 nM,0.58 nM,43.2 nM,49.9%,1.82 nM,32.1%,3.11,–,–
CCCCC/N=C(\NC#N)NS(=O)(=O)c1cc([N+](=O)[O-])ccc1Nc1ccc(C)cc1,–,–,–,–,27.2%,–,25.5%,–,–,–
CCCCCNC(=O)NS(=O)(=O)c1cc([N+](=O)[O-])ccc1Nc1c(C)cccc1C,1.71,80.7 nM,1.48 nM,47.1 nM,54%,1.52 nM,36.5%,1.03,–,–
Cc1ccc(Nc2ccc([N+](=O)[O-])cc2S(=O)(=O)NC(=O)N2CCCCC2)cc1,1.68,64.8 nM,0.68 nM,38.5 nM,54.2%,0.46 nM,46.2%,0.68,–,–
Cc1ccc(Nc2ccc([N+](=O)[O-])cc2S(=O)(=O)NC(=O)NC2CCCCC2)cc1,–,–,–,–,29%,–,31.1%,–,–,–
Cc1ccc(Nc2ccc([N+](=O)[O-])cc2S(=O)(=O)NC(=O)NC(C)(C)C)cc1,6.01,319 nM,0.78 nM,53.1 nM,53.6%,1.05 nM,49.5%,1.35,–,–
CCC(C)NC(=O)NS(=O)(=O)c1cc([N+](=O)[O-])ccc1Nc1c(C)cccc1C (stereo unspecified),–,–,–,–,–,–,–,–,42.5%,48.4%
CCCCCNC(=O)NS(=O)(=O)c1cc([N+](=O)[O-])ccc1Nc1ccc(C)c(C)c1,–,–,–,–,48.7%,–,40.1%,–,–,–
CCCCCNC(=O)NS(=O)(=O)c1cc([N+](=O)[O-])ccc1Oc1ccc(C)cc1,2.52,139 nM,0.65 nM,55.4 nM,48.5%,2.63 nM,35.5%,4.02,–,–
CCCCCCCCNC(=O)NS(=O)(=O)c1cc([N+](=O)[O-])ccc1NC1CCCCC1,–,–,–,–,24.1%,–,17.1%,–,–,–
Cc1ccc(Nc2ccc([N+](=O)[O-])cc2S(=O)(=O)NC(=O)NCc2ccccc2)cc1,1.43,64.5 nM,1.17 nM,45 nM,49.3%,1.9 nM,32.9%,1.62,–,–
Cc1ccc(Sc2ccc([N+](=O)[O-])cc2S(=O)(=O)NC(=O)NC(C)(C)C)cc1,5.32,294 nM,1.74 nM,55.2 nM,37.7%,0.77 nM,47%,0.44,–,–
CCCCCNC(=O)NS(=O)(=O)c1cc([N+](=O)[O-])ccc1Sc1ccc(C)cc1,–,–,–,–,43%,–,38.5%,–,–,–
CCCCC/N=C(\NC#N)NS(=O)(=O)c1cc([N+](=O)[O-])ccc1Nc1cc(C)cc(C)c1,–,–,–,–,53.4%,–,48%,–,–,–
CCCCCNC(=O)NS(=O)(=O)c1cc([N+](=O)[O-])ccc1Nc1ccc(C)cc1C,–,–,–,–,39.9%,–,42.3%,–,–,–
CCCCCNC(=O)NS(=O)(=O)c1cc([N+](=O)[O-])ccc1Sc1ccccc1C,–,–,–,–,32.7%,–,33.4%,–,–,–
CCCCCCCNC(=O)NS(=O)(=O)c1cc([N+](=O)[O-])ccc1NC1CCCCC1,1.67,92.9 nM,2.68 nM,55.5 nM,36.4%,2.5 nM,29.5%,0.93,–,–
CCCCCNC(=O)NS(=O)(=O)c1cc([N+](=O)[O-])ccc1Nc1cc(C)ccc1C,–,–,–,–,33.1%,–,28.6%,–,–,–

# Results, then the molecule that gave them:
Ratio IC50 [1],IC50 (Thromboxane A2 receptor [2]),IC50 (Thromboxane A2 receptor [3]),IC50 (Thromboxane A2 receptor [4]),Activity [5],IC50 (Thromboxane A2 receptor [6]),Activity [7],Ratio IC50 [8],Activity [9],Activity [10],SMILES
7.03,538 nM,0.7 nM,76.5 nM,49.7%,1.08 nM,49.7%,1.55,–,–,CCCCCNC(=O)NS(=O)(=O)c1cc([N+](=O)[O-])ccc1Nc1cc(C)cc(C)c1
–,–,–,–,36.8%,–,35.2%,–,–,–,CCCCCNC(=O)NS(=O)(=O)c1cc([N+](=O)[O-])ccc1Oc1ccccc1C
–,–,–,–,31.7%,–,32.5%,–,–,–,CC(C)(C)NC(=O)NS(=O)(=O)c1cc([N+](=O)[O-])ccc1Sc1ccc(Cl)cc1
–,–,–,–,39%,–,44.6%,–,–,–,CCCCCNC(=O)NS(=O)(=O)c1cc([N+](=O)[O-])ccc1Nc1cccc(C)c1C
8.56,601 nM,0.79 nM,70.2 nM,51.9%,1.52 nM,49.8%,1.93,–,–,Cc1ccc(Oc2ccc([N+](=O)[O-])cc2S(=O)(=O)NC(=O)NC2CCCCC2)cc1
1.01,58.3 nM,1.77 nM,57.6 nM,44.7%,1.26 nM,53.3%,0.71,–,–,Cc1ccc(Oc2ccc([N+](=O)[O-])cc2S(=O)(=O)NC(=O)NC(C)(C)C)cc1
–,–,–,–,52.7%,–,48.9%,–,–,–,CCCCCNC(=O)NS(=O)(=O)c1cc([N+](=O)[O-])ccc1Nc1ccc(Cl)cc1
1.85,56.9 nM,0.56 nM,30.8 nM,46.3%,0.78 nM,46.4%,1.4,–,–,Cc1cccc(C)c1Nc1ccc([N+](=O)[O-])cc1S(=O)(=O)NC(=O)NC(C)(C)C
3.69,50 nM,3.53 nM,13.6 nM,34.2%,2.65 nM,39.6%,0.75,–,–,CCCCCNC(=O)NS(=O)(=O)c1cc([N+](=O)[O-])ccc1Nc1ccc(C)cc1
9,526 nM,1.58 nM,58.5 nM,46.1%,0.72 nM,55.2%,0.45,–,–,CCCCCCNC(=O)NS(=O)(=O)c1cc([N+](=O)[O-])ccc1Oc1ccc(C)cc1
1.76,81.2 nM,1.07 nM,46.2 nM,42.5%,0.71 nM,44.2%,0.67,–,–,CCCCCCNC(=O)NS(=O)(=O)c1cc([N+](=O)[O-])ccc1NC1CCCCC1
–,–,–,–,22.8%,–,20.1%,–,–,–,CCCCCNC(=O)NS(=O)(=O)c1cc([N+](=O)[O-])ccc1Oc1cccc(C)c1
1.33,60.4 nM,4.43 nM,45.5 nM,35.8%,1.01 nM,48.5%,0.23,–,–,CCCCCNC(=O)NS(=O)(=O)c1cc([N+](=O)[O-])ccc1Nc1cccc(C)c1
–,–,–,–,–,–,–,–,40.4%,40.7%,CCC(C)NC(=O)NS(=O)(=O)c1cc([N+](=O)[O-])ccc1Nc1ccc(C)cc1 (stereo unspecified)
